# ChEMBL document CHEMBL6083235, “Synthesis, evaluation and mechanistic insights of novel IMPDH inhibitors targeting ESKAPEE bacteria” (Eur J Med Chem, 2024)
# Calls of active or inactive are those of the source. The calls are words filed in the database; no cut-off is given here.
# What was measured:
# [1] = target: T1, Inosine-5'-monophosphate dehydrogenase (Pseudomonas aeruginosa (strain ATCC 15692 / DSM 22644 / CIP 104116 / JCM14847 / LMG 12228 / 1C / PRS 101 / PAO1)) (UniProt Q9HXM5); assay: Inhibition of Pseudomonas aeruginosa IMPDH extracted form Escherichia coli BL21 (DE3)pDIA17 assessed as formation of NADH at 50 uM relative to control
# T1 sequence (whole entry): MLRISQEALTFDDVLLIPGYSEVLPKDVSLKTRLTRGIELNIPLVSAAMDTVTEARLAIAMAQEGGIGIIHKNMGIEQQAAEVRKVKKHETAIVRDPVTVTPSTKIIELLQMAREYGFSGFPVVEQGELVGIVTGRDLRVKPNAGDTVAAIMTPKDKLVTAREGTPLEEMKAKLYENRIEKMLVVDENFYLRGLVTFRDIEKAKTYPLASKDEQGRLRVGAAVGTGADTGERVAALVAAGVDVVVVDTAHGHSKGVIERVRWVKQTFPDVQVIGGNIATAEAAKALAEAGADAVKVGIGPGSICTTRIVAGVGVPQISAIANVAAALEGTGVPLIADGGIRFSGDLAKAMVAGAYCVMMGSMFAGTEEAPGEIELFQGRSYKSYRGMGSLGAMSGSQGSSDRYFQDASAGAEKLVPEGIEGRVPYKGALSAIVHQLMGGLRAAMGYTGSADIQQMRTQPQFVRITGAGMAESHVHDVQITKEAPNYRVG
# In short: (§1)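 His-tagged wild-type IMPDH (E. coli, P. aeruginosa or S. aureus) made in E. coli BL21(DE3)/pDIA17, purified by metal-affinity then gel filtration. NADH formation followed at 340 nm, 30 °C, with 0.2 mM IMP, 0.4 mM NAD⁺, 0.2 mM MgATP, 2 mM MgCl₂. Buffers: pa Tris-HCl 50 mM pH 8; ec Tris-HCl 50 mM pH 8, KCl 50 mM; sa Na₂CO₃ 50 mM pH 9.2, KCl 20 mM. Compound at 50 μM; % inhibition vs compound-free activity.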
# [2] = target: T2, Inosine-5'-monophosphate dehydrogenase (Pseudomonas aeruginosa (strain ATCC 15692 / DSM 22644 / CIP 104116 / JCM14847 / LMG 12228 / 1C / PRS 101 / PAO1), UniProt Q9HXM5); assay: Inhibition of Pseudomonas aeruginosa IMPDH extracted form Escherichia coli BL21 (DE3)pDIA17 assessed as formation of NADH; details: read-out: I50
# T2 sequence (Q9HXM5 whole entry): T1 sequence (whole entry)
# [3] = target: T3, Inosine-5'-monophosphate dehydrogenase (Escherichia coli K-12) (UniProt P0ADG7); assay: Inhibition of Escherichia coli IMPDH extracted form Escherichia coli BL21 (DE3)pDIA17 assessed as formation of NADH at 50 uM relative to control; in short: as §1
# T3 sequence (whole entry): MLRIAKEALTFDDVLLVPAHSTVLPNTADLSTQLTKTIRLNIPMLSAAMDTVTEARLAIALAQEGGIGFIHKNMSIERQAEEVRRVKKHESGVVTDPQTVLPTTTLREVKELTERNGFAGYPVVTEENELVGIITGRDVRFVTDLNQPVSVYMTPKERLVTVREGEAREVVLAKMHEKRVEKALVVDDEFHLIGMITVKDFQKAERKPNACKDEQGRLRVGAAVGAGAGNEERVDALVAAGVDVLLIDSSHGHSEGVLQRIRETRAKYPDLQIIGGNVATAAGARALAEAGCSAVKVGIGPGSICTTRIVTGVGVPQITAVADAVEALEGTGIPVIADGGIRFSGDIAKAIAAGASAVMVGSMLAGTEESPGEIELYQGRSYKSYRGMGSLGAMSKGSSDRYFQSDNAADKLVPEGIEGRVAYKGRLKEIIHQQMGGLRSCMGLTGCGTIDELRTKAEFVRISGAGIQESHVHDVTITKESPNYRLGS
# Staphylococcus aureus [4] = assay: Inhibition of Staphylococcus aureus IMPDH extracted form Escherichia coli BL21 (DE3)pDIA17 assessed as formation of NADH at 50 uM relative to control; in short: as §1
# [5] = target: Inosine-5'-monophosphate dehydrogenase 2 (Homo sapiens) (UniProt P12268); assay: Inhibition of human IMPDH2 extracted form Escherichia coli BL21 (DE3)pDIA17 assessed as formation of NADH at 50 uM
# Chain of Inosine-5'-monophosphate dehydrogenase 2 (Homo sapiens) (P12268 2-514 limits assumed): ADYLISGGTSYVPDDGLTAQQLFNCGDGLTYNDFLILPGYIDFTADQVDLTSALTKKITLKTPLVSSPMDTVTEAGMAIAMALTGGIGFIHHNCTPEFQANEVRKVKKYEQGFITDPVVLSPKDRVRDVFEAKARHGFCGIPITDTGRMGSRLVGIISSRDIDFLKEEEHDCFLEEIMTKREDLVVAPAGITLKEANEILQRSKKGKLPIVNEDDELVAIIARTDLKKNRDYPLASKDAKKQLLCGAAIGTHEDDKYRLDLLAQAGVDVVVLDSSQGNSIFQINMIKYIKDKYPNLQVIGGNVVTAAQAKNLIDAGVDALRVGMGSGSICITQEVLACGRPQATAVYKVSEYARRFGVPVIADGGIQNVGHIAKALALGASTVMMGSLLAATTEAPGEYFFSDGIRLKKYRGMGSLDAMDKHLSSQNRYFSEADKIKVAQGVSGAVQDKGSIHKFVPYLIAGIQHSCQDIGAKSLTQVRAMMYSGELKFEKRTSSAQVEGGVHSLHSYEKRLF
# Staphylococcus aureus [6] = assay: Antibacterial activity against methicillin-resistant Staphylococcus aureus ATCC 43300 assessed as growth inhibition at 32 ug/ml relative to control; format: functional
# Escherichia coli = assay: Inhibition of Escherichia coli IMPDH delta Bateman domain extracted form Escherichia coli BL21 (DE3)pDIA17 assessed as formation of NADH at 50 uM relative to control
# In short: (§2)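 Bateman-domain-deleted IMPDH (E. coli or P. aeruginosa), His-tagged, made in E. coli BL21(DE3)/pDIA17. NADH formation at 340 nm, 30 °C, 0.2 mM IMP, 0.4 mM NAD⁺, 0.2 mM MgATP, 2 mM MgCl₂. Buffer: ec Tris-HCl 50 mM pH 9, KCl 100 mM; pa Tris-HCl 50 mM pH 8, KCl 100 mM. Compound 50 μM; % inhibition relative to uninhibited enzyme.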
# [7] = Inhibition of Escherichia coli IMPDH delta Bateman domain extracted form Escherichia coli BL21 (DE3)pDIA17 assessed as formation of NADH; details: read-out: I50
# In short: (§3)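 Bateman-domain-deleted IMPDH (E. coli or P. aeruginosa) from E. coli BL21(DE3)/pDIA17; NADH at 340 nm, 30 °C, 0.2 mM IMP, 0.4 mM NAD⁺, 0.2 mM MgATP, 2 mM MgCl₂; buffers as per variant (ec Tris-HCl pH 9/KCl 100 mM; pa Tris-HCl pH 8/KCl 100 mM). I50 by dose-response logistic fit, at least three experiments.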
# Pseudomonas aeruginosa = assay: Inhibition of Pseudomonas aeruginosa IMPDH delta Bateman domain extracted form Escherichia coli BL21 (DE3)pDIA17 assessed as formation of NADH at 50 uM relative to control; in short: as §2
# [8] = Inhibition of Pseudomonas aeruginosa IMPDH delta Bateman domain extracted form Escherichia coli BL21 (DE3)pDIA17 assessed as formation of NADH; details: read-out: I50; in short: as §3
# [9] = target: T1, Inosine-5'-monophosphate dehydrogenase (Pseudomonas aeruginosa (strain ATCC 15692 / DSM 22644 / CIP 104116 / JCM14847 / LMG 12228 / 1C / PRS 101 / PAO1)); assay: Non-competitive inhibition of Pseudomonas aeruginosa IMPDH in presence of 2 mM NAD+ by Michaelis-Menten equation
# In short: (§4)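 Steady-state kinetics of P. aeruginosa ΔBateman IMPDH: initial rates (NADH at 340 nm, 30 °C, Tris-HCl 50 mM pH 8, KCl 100 mM) measured across variable IMP at saturating 2 mM NAD⁺, without or with several inhibitor concentrations; data from at least three experiments fitted to Michaelis–Menten and shown as Lineweaver-Burk plots.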
# [10] = target: T1, Inosine-5'-monophosphate dehydrogenase (Pseudomonas aeruginosa (strain ATCC 15692 / DSM 22644 / CIP 104116 / JCM14847 / LMG 12228 / 1C / PRS 101 / PAO1)); assay: Non-competitive inhibition of Pseudomonas aeruginosa IMPDH by Lineweaver-Burk plot analysis; in short: as §4
# [11] = test system: Mycobacterium tuberculosis; assay: Inhibition of Mycobacterium tuberculosis TMP kinase using 0.05 dTMP and 0.5 mM MgATP by measuring NADH consumption at 20 uM by coupled spectrophotometric assay
# In short: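 Recombinant M. tuberculosis TMP kinase; activity at 30 °C by NADH consumption at 340 nm in a pyruvate kinase/lactate dehydrogenase/nucleoside diphosphate kinase coupled assay (2 units each). Medium: 50 mM Tris-HCl pH 7.4, 50 mM KCl, 2 mM MgCl2, 0.2 mM NADH, 1 mM phosphoenolpyruvate. ATP held at 0.5 mM and dTMP at 0.05 mM; compound at 20 μM.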
# Caco-2 [12] = assay: Cytotoxicity against human Caco-2 cells assessed as cell viability at 1 uM measured after 72 hrs by Alamar blue assay; format: toxicity, cell-based; details: caco-2, 72 h
# In short: (§5)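 Confluent Caco-2 monolayers (seeded 1.10⁵ cells/cm², 48 h growth; DMEM 25 mM glucose, 10 % FBS, NEAA, 37 °C, 5 % CO₂) exposed 72 h; vehicle 0.1 % DMSO, 0.2 % Triton X-100 as cytotoxic control. Rinsed with PBS, 5 % Alamar Blue in FBS-free medium 30 min at 37 °C; resorufin fluorescence (ex 530/em 570 nm) relative to DMSO. Mean ± SEM, three independent experiments.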
# Caco-2 [13] = assay: Cytotoxicity against human Caco-2 cells assessed as cell viability at 10 uM measured after 72 hrs by Alamar blue assay; format: toxicity, cell-based; details: caco-2, 72 h; in short: as §5
# [14] = Metabolic stability in mouse liver microsomes assessed as recovery in presence of NADPH measured after 120 mins; format: ADME, Microsome; details: read-out: Drug recovery
# [15] = Metabolic stability in mouse liver microsomes assessed as recovery in absence of NADPH measured after 120 mins; format: ADME, Microsome; details: read-out: Drug recovery
# [16] = Inhibition of Pseudomonas aeruginosa IMPDH delta Bateman domain in absence of detergent; in short: as §3
# [17] = Inhibition of Pseudomonas aeruginosa IMPDH delta Bateman domain in presence of detergent by detergent-sensitive enzyme-inhibition assay
# In short: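 P. aeruginosa ΔBateman IMPDH dose-response run under reference conditions (0.2 mM IMP, 0.4 mM NAD⁺, 0.2 mM MgATP, 2 mM MgCl₂; Tris-HCl 50 mM pH 8, KCl 100 mM; 30 °C, NADH at 340 nm) with 0.01 % Triton X-100 included, to exclude colloidal aggregation; I50 from logistic fit.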
smiles,measurement,setting,value
CC(C)(NC(=O)Nc1ccc(Cl)c([N+](=O)[O-])c1)c1cccc(-c2cccs2)c1,inhibition,[1],96%
same,IC50,[2],0.14 µM
CC(C)(NC(=O)NCc1ccccc1)c1cccc(-c2cccs2)c1,inhibition,[1],15%
CCOC(=O)n1cc(-c2cccc(C(C)(C)NC(=O)Nc3ccc(Cl)c([N+](=O)[O-])c3)c2)cn1,inhibition,[1],87%
same,IC50,[2],0.42 µM
CC(C)(NC(=O)Nc1ccc(Cl)c([N+](=O)[O-])c1)c1cccc(-c2cc[nH]n2)c1,inhibition,[1],99%
same,IC50,[2],0.11 µM
same,inhibition,[3],92%
same,inhibition,Staphylococcus aureus [4],94%
same,inhibition,[5],inactive
same,inhibition at 32 µg/mL,Staphylococcus aureus [6],79.3%
same,inhibition,Escherichia coli,88%
same,IC50,[7],4.95 µM
same,inhibition,Pseudomonas aeruginosa,98%
same,IC50,[8],0.16 µM
same,inhibition,[9],Active
same,inhibition,[10],Active
same,inhibition,[11],inactive
same,Activity,Caco-2 [12],Non-toxic
same,Activity,Caco-2 [13],Non-toxic
same,remaining at 2 h,[14],> 95%
same,remaining at 2 h,[15],> 95%
CC(C)(NC(=O)NCc1ccccc1)c1cccc(-c2cc[nH]n2)c1,inhibition,[1],59%
CC(C)(NC(=O)Nc1ccc(Cl)c([N+](=O)[O-])c1)c1cccc(-c2cccnc2F)c1,inhibition,[1],98%
same,IC50,[2],0.24 µM
CC(C)(NC(=O)Nc1ccc(Cl)c([N+](=O)[O-])c1)c1cccc(-c2cn(C(c3ccccc3)(c3ccccc3)c3ccccc3)cn2)c1,inhibition,[1],35%
CC(C)(NC(=O)Nc1ccc(Cl)c([N+](=O)[O-])c1)c1cccc(-c2nccs2)c1,inhibition,[1],97%
same,IC50,[2],0.11 µM
CC(C)(NC(=O)NCc1ccccc1)c1cccc(-c2ccco2)c1,inhibition,[1],10%
same,inhibition,[5],inactive
same,inhibition at 32 µg/mL,Staphylococcus aureus [6],0.49%
same,inhibition,Escherichia coli,1%
same,inhibition,Pseudomonas aeruginosa,6%
CC(C)(NC(=O)Nc1ccc(Cl)c([N+](=O)[O-])c1)c1cccc(-c2nccn2Cc2ccccc2)c1,inhibition,[1],63%
CC(C)(NC(=O)NCc1ccccc1)c1cccc(-c2ccccc2)c1,inhibition,[1],16%
CCOC(=O)n1ccc(-c2cccc(C(C)(C)NC(=O)Nc3ccc(Cl)c([N+](=O)[O-])c3)c2)n1,inhibition,[1],98%
same,IC50,[2],0.16 µM
CC(C)(NC(=O)Nc1ccc(Cl)c([N+](=O)[O-])c1)c1cccc(-c2c[nH]cn2)c1,inhibition,[1],99%
same,IC50,[2],0.1 µM
same,inhibition,[3],88%
same,inhibition,Staphylococcus aureus [4],89%
same,inhibition,[5],inactive
same,inhibition at 32 µg/mL,Staphylococcus aureus [6],79.3%
same,inhibition,Escherichia coli,90%
same,IC50,[7],4.26 µM
same,inhibition,Pseudomonas aeruginosa,99%
same,IC50,[8],0.15 µM
same,inhibition,[9],Active
same,inhibition,[10],Active
same,inhibition,[11],inactive
same,IC50,[16],0.15 µM
same,IC50,[17],0.14 µM
same,Activity,Caco-2 [12],Non-toxic
same,Activity,Caco-2 [13],Non-toxic
same,remaining at 2 h,[14],> 95%
same,remaining at 2 h,[15],> 95%
CC(C)(NC(=O)Nc1ccc(Cl)c([N+](=O)[O-])c1)c1cccc(-c2ccco2)c1,inhibition,[1],99%
same,IC50,[2],0.26 µM
CC(C)(NC(=O)NCc1ccccc1)c1cccc(-c2cn[nH]c2)c1,inhibition,[1],29%
CCOc1ncccc1-c1cccc(C(C)(C)NC(=O)Nc2ccc(Cl)c([N+](=O)[O-])c2)c1,inhibition,[1],95%
same,IC50,[2],0.59 µM
CC(C)(NC(=O)Nc1ccc(Cl)c([N+](=O)[O-])c1)c1cccc(-c2cn[nH]c2)c1,inhibition,[1],97%
same,IC50,[2],0.13 µM
same,inhibition,[3],89%
same,inhibition,Staphylococcus aureus [4],93%
same,inhibition,[5],inactive
same,inhibition at 32 µg/mL,Staphylococcus aureus [6],61.7%
same,inhibition,Escherichia coli,84%
same,IC50,[7],5.51 µM
same,inhibition,Pseudomonas aeruginosa,99%
same,IC50,[8],0.17 µM
same,inhibition,[9],Active
same,inhibition,[10],Active
same,inhibition,[11],inactive
same,Activity,Caco-2 [12],Non-toxic
same,Activity,Caco-2 [13],Non-toxic
same,remaining at 2 h,[14],> 95%
same,remaining at 2 h,[15],> 95%
